Test results from ChEMBL document CHEMBL1121429, “Soft drugs. 1. Labile quaternary ammonium salts as soft antimicrobials” (J Med Chem, 1980).

How the values were obtained:
Salmonella typhimurium [1] = test: Minimum inhibitory concentration of salt was tested against Salmonella Typhimurium […] at 0.1 M NaH2PO4 adjusted to pH 7.0; format: functional; settings: Salmonella enterica
Streptococcus pyogenes [2] = test: Sterilization time for contact germicidal efficiency (CGE) of salt was tested against at Streptococcus pyogenes at pH 7.0, concentration 936.0 ppm; format: functional
Streptococcus pyogenes [3] = test: Sterilization time for contact germicidal efficiency (CGE) of salt was tested against at Streptococcus pyogenes at pH 8.0, concentration 1018 ppm; format: functional
Pseudomonas aeruginosa [4] = test: Sterilization time for contact germicidal efficiency (CGE) of salt was tested against at Pseudomonas aeruginosa at pH 6.0, concentration 1018 ppm; format: functional
Staphylococcus aureus [5] = test: Sterilization time for contact germicidal efficiency (CGE) of salt was tested against Staphylococcus aureus at pH 7.0, concentration 936.0 ppm; format: functional
Staphylococcus aureus [6] = test: Sterilization time for contact germicidal efficiency (CGE) of salt was tested against at Staphylococcus aureus at pH 8.0, concentration 1018 ppm; format: functional
Staphylococcus aureus [7] = test: Sterilization time for contact germicidal efficiency (CGE) of salt was tested against Staphylococcus aureus at pH 7.0, concentration 1038.7 ppm; format: functional
Streptococcus pyogenes [8] = test: Sterilization time for contact germicidal efficiency (CGE) of salt was tested against at Streptococcus pyogenes at pH 7.0, concentration 1039 ppm; format: functional
Staphylococcus aureus [9] = test: Sterilization time for contact germicidal efficiency (CGE) of salt was tested against at Staphylococcus aureus at pH 7.0, concentration 1039 ppm; format: functional
Pseudomonas aeruginosa [10] = test: Sterilization time for contact germicidal efficiency (CGE) of salt was tested against at Pseudomonas aeruginosa at pH 7.0, concentration 1039 ppm; format: functional
Staphylococcus aureus [11] = test: Sterilization time for contact germicidal efficiency (CGE) of salt was tested against at Staphylococcus aureus at pH 6.0, concentration 1018 ppm; format: functional
Pseudomonas aeruginosa [12] = test: Sterilization time for contact germicidal efficiency (CGE) of salt was tested against at Pseudomonas aeruginosa at pH 7.0, concentration 1038.7 ppm; format: functional
Pseudomonas aeruginosa [13] = test: Sterilization time for contact germicidal efficiency (CGE) of salt was tested against at Pseudomonas aeruginosa at pH 8.0, concentration 1018 ppm; format: functional
Pseudomonas aeruginosa [14] = test: Sterilization time for contact germicidal efficiency (CGE) of salt was tested against at Pseudomonas aeruginosa at pH 7.0, concentration 936.0 ppm; format: functional
[15] = Toxicity of the salt was tested on white swiss male mice after intraperitoneal administration; format: organism-based; settings: mouse, in vivo, ip
Outline: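 Male White Swiss mice (MCR-ICR), 20-23 g, 10-20 per dose. Salt given in isotonic NaCl, pH 7.0 (adjusted with sodium bicarbonate). LD50 with confidence limits was calculated by Litchfield–Wilcoxon.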

Streptococcus pyogenes [16] = test: Sterilization time for contact germicidal efficiency (CGE) of salt was tested against at Streptococcus pyogenes at pH 7.0, concentration 1038.7 ppm; format: functional
Streptococcus pyogenes [17] = test: Sterilization time for contact germicidal efficiency (CGE) of salt was tested against at Streptococcus pyogenes at pH 6.0, concentration 1018 ppm; format: functional
[18] = Toxicity of the salt was tested on white swiss male mice after oral administration; format: organism-based; settings: mouse, in vivo
Outline: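 Male White Swiss mice (MCR-ICR), 20-23 g, 10-20 per dose, dosed orally. At higher doses the salt was given in 0.8% NaCl brought to pH 5.84 with sodium bicarbonate. LD50 was calculated by Litchfield–Wilcoxon.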

Staphylococcus aureus [19] = test: Minimum inhibitory concentration of salt was tested against Staphylococcus aureus aureus at 0.1 M NaH2PO4 adjusted to pH 7.0; format: functional
Outline: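 Bacteria grown 18-20 h at 37 °C in tryptose phosphate broth, adjusted to OD650 0.01, then diluted into double-strength medium to about 2 × 10^5 viable organisms/mL. Compound in 0.1 M NaH2PO4 pH 7.0 was serially twofold diluted into sterile water and added 1:1 to the cultures. MIC read after 18-20 h at 37 °C, with viability, sterility and buffer controls.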

Pseudomonas aeruginosa [20] = test: Sterilization time for contact germicidal efficiency (CGE) of salt was tested against at Pseudomonas aeruginosa at pH 6.0, concentration 1007 ppm; format: functional, organism-based
Streptococcus pyogenes [21] = test: Sterilization time for contact germicidal efficiency (CGE) of salt was tested against at Streptococcus pyogenes at pH 7.0, concentration 1031 ppm; format: functional, organism-based
Pseudomonas aeruginosa [22] = test system: Pseudomonas aeruginosa
Staphylococcus aureus [23] = test: Sterilization time for contact germicidal efficiency (CGE) of salt was tested against Staphylococcus aureus at pH 7.0, concentration 1031 ppm; format: functional, organism-based
Salmonella typhimurium [24] = test system: Salmonella typhimurium
Staphylococcus aureus [25] = test: Sterilization time for contact germicidal efficiency (CGE) of salt was tested against at Staphylococcus aureus at pH 8.0, concentration 1042 ppm; format: functional, organism-based
Staphylococcus aureus [26] = test: Sterilization time for contact germicidal efficiency (CGE) of salt was tested against at Staphylococcus aureus at pH 6.0, concentration 1007 ppm; format: functional, organism-based
Streptococcus pyogenes [27] = test: Sterilization time for contact germicidal efficiency (CGE) of salt was tested against at Streptococcus pyogenes at pH 8.0, concentration 1042 ppm; format: functional, organism-based
Streptococcus pyogenes [28] = test system: Streptococcus pyogenes
Pseudomonas aeruginosa [29] = test: Sterilization time for contact germicidal efficiency (CGE) of salt was tested against at Pseudomonas aeruginosa at pH 7.0, concentration 1031 ppm; format: functional, organism-based
Bacillus subtilis [30] = test system: Bacillus subtilis
Staphylococcus aureus [31] = test: Sterilization time for contact germicidal efficiency (CGE) of salt was tested against at Staphylococcus aureus at pH 7.0, concentration 1031 ppm; format: functional, organism-based
Streptococcus pyogenes [32] = test: Sterilization time for contact germicidal efficiency (CGE) of salt was tested against at Streptococcus pyogenes at pH 6.0, concentration 1007 ppm; format: functional, organism-based
Pseudomonas aeruginosa [33] = test: Sterilization time for contact germicidal efficiency (CGE) of salt was tested against at Pseudomonas aeruginosa at pH 8.0, concentration 1042 ppm; format: functional, organism-based
Streptococcus pyogenes [34] = test: Minimum inhibitory concentration of salt was tested against Streptococcus pyogenes aureus at 0.1 M NaH2PO4 adjusted to pH 7.0; format: functional
Bacillus subtilis [35] = test: Minimum inhibitory concentration of salt was tested against Bacillus subtilis at 0.1 M NaH2PO4 adjusted to pH 7.0; format: functional
Pseudomonas aeruginosa [36] = test: Minimum inhibitory concentration of salt was tested against Pseudomonas aeruginosa at 0.1 M NaH2PO4 adjusted to pH 7.0; format: functional
Streptococcus pyogenes [37] = test: Sterilization time for contact germicidal efficiency (CGE) of salt was tested against at Streptococcus pyogenes at pH 7.0, concentration 1116.0 ppm; format: functional
Outline: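 Streptococcus pyogenes ATCC 19615 overnight culture, 5 × 10^6 cfu/mL; 0.2 mL into 5 mL test solution of salt in buffer, left 30 min at room temperature beforehand. At timed intervals (0.5 to 30 min), a 3-mm loop was transferred to sterile nutrient broth and incubated at 37 °C for 7 days. Sterilization time is the shortest interval without growth; buffer-only and viability controls were run.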

Staphylococcus aureus [38] = test: Sterilization time for contact germicidal efficiency (CGE) of salt was tested against Staphylococcus aureus at pH 7.0, concentration 1116.0 ppm; format: functional
Outline: (§1)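 Test solutions of the quaternary salt in buffer stood 30 min at room temperature. 0.2 mL of overnight broth culture was added to 5 mL of solution. Inocula: S. aureus ATCC 6538 6-8 × 10^6 cfu/mL, P. aeruginosa ATCC 9027 12-13 × 10^6/mL, S. pyogenes ATCC 19615 5 × 10^6 cfu/mL. At 0.5-30 min intervals a loop was subcultured into nutrient broth and incubated 7 days at 37 °C. Sterilization time is the first interval giving no growth.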

Pseudomonas aeruginosa [39] = test: Sterilization time for contact germicidal efficiency (CGE) of salt was tested against at Pseudomonas aeruginosa at pH 7.0, concentration 1116.0 ppm; format: functional; outline: as §1

CCCCCCCCCCCCCCCC(=O)OC[n+]1ccccc1.[Cl-]
MIC (Salmonella typhimurium [1]): 1070 µg/mL

CCCCCCCCCCCCCCCC[n+]1ccccc1.[Cl-]
Time (Streptococcus pyogenes [2]): 0.5 min | Time (Streptococcus pyogenes [3]): 0.5 min | Time (Pseudomonas aeruginosa [4]): 0.5 min | Time (Staphylococcus aureus [5]): 0.5 min | Time (Staphylococcus aureus [6]): 0.5 min | Time (Staphylococcus aureus [7]): 0.5 min | Time (Streptococcus pyogenes [8]): 0.5 min | Time (Staphylococcus aureus [9]): 0.5 min | Time (Pseudomonas aeruginosa [10]): 0.5 min | Time (Staphylococcus aureus [11]): 0.5 min | Time (Pseudomonas aeruginosa [12]): 0.5 min | Time (Pseudomonas aeruginosa [13]): 0.5 min | Time (Pseudomonas aeruginosa [14]): 0.5 min | LD50 [15]: 10 mg/kg | Time (Streptococcus pyogenes [16]): 0.5 min | Time (Streptococcus pyogenes [17]): 0.5 min | LD50 [18]: 108 mg/kg

Hexadecyl-trimethyl-ammonium bromide
MIC (Staphylococcus aureus [19]): < 2 p.p.m. | TIME (Pseudomonas aeruginosa [20]): 0.00833 h | TIME (Streptococcus pyogenes [21]): 0.00833 h | MIC (Pseudomonas aeruginosa [22]): 128 p.p.m. | TIME (Staphylococcus aureus [23]): 0.00833 h | MIC (Salmonella typhimurium [24]): 64.3 p.p.m. | TIME (Staphylococcus aureus [25]): 0.00833 h | TIME (Staphylococcus aureus [26]): 0.00833 h | TIME (Streptococcus pyogenes [27]): 0.00833 h | MIC (Streptococcus pyogenes [28]): < 2 p.p.m. | TIME (Pseudomonas aeruginosa [29]): 0.00833 h | MIC (Bacillus subtilis [30]): < 2 p.p.m. | TIME (Staphylococcus aureus [31]): 0.00833 h | TIME (Streptococcus pyogenes [32]): 0.00833 h | TIME (Pseudomonas aeruginosa [33]): 0.00833 h

CCCCCCCCCCCCCCCC(=O)OC[N+]1=CN(C)CC1.[Cl-]
MIC (Staphylococcus aureus [19]): 1.3 µg/mL | MIC (Streptococcus pyogenes [34]): > 42.4 µg/mL | MIC (Bacillus subtilis [35]): > 42.4 µg/mL | MIC (Pseudomonas aeruginosa [36]): > 42.4 µg/mL | MIC (Salmonella typhimurium [1]): > 42.4 µg/mL

CCCCCCCCCCCC(=O)OC[n+]1cccc(C(=O)NCC)c1.[Cl-]
MIC (Staphylococcus aureus [19]): 130 µg/mL | Time (Streptococcus pyogenes [37]): 0.5 min | MIC (Streptococcus pyogenes [34]): 32.6 µg/mL | Time (Staphylococcus aureus [38]): 0.5 min | MIC (Bacillus subtilis [35]): 32.6 µg/mL | MIC (Pseudomonas aeruginosa [36]): 1040 µg/mL | Time (Pseudomonas aeruginosa [39]): 3 min | MIC (Salmonella typhimurium [1]): 522 µg/mL
